# Experimental data taken from ChEMBL document CHEMBL1128333, “Derivatives of cis-2-amino-8-hydroxy-1-methyltetralin: mixed 5-HT1A-receptor agonists and dopamine D2-receptor antagonists” (J Med Chem, 1995).
# How the values were obtained:
# Rattus norvegicus [1] = species on record: Rattus norvegicus; experiment: DOPAC (3,4-dihydroxyphenylacetic acid) content of rat striatum reflecting DA metabolism and turnover; assay type: functional; design: concentration or dose not given beside the values
# How it was run: (§1)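 Male Sprague–Dawley rats (260–310 g) received compound sc in 0.9% NaCl; saline controls. Rats were decapitated 35–45 min post-injection, and hippocampus and striatum were dissected and frozen. Tissue was homogenized in 0.1 M perchloric acid with α-methyl-5-hydroxytryptophan as internal standard, centrifuged and filtered, then analysed by HPLC-EC at 0.85 V (mobile phase pH 2.69, 35 °C). Values are percent of control, mean ± SEM.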
# Rattus norvegicus [2] = experiment: Forepaw treading (FPT) behavior was studied in rats after subcutaneous administration of 32 uM/Kg of compound; 0/4; assay type: functional
# How it was run: (§2)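 Test compounds were given at 32 μmol/kg and the reference 5-HT1A agonist at 1 μmol/kg. Flat body posture, forepaw treading and hind limb abduction were each scored as absent or present. Values are animals showing the behavior out of animals tested, analysed by Fisher's exact test. Male Sprague–Dawley rats, 260–310 g.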
# Rattus norvegicus [3] = species on record: Rattus norvegicus; experiment: 5-HIAA (5-Hydroxyindoleacetic acid) content of rat hippocampus reflecting 5-HT metabolism and turnover; assay type: functional; design: concentration or dose not given beside the values; how it was run: as §1
# Rattus norvegicus [4] = experiment: Flat body posture behavior was studied in rats after subcutaneous administration of 32 uM/Kg of compound; 0/4; assay type: functional; how it was run: as §2
# Rattus norvegicus [5] = experiment: Change in body temperature in rats after subcutaneous administration; assay type: functional
# How it was run: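 Rectal temperature was taken with an electrical thermometer, probe inserted 3.5 cm, before and 30 min after sc injection in 0.9% NaCl. Values are the change from the preinjection reading, analysed by Tukey HSD versus saline-treated rats. Male Sprague–Dawley rats, 260–310 g.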
# [6] = molecular target: T1, 5-hydroxytryptamine receptor 1A (Rattus norvegicus, UniProt P19327); experiment: Binding affinity for 5-hydroxytryptamine 1A receptor in rat brain tissue using [3H]8-OH-DPAT as radioligand; assay type: tissue-based
# T1 sequence (P19327 whole entry): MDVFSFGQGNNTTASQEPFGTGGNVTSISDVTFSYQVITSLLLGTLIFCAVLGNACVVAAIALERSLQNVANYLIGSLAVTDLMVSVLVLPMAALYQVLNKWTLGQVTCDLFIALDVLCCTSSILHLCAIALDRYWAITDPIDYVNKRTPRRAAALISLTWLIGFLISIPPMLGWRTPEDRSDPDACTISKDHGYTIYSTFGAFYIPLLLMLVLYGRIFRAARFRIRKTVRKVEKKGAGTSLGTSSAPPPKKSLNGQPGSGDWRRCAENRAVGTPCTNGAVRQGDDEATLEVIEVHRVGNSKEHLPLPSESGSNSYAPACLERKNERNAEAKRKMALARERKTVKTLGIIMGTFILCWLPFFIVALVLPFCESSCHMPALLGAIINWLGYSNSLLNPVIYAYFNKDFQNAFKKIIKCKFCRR
# How it was run: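 Membranes from male Sprague–Dawley rat cortex plus hippocampus, homogenized in 50 mM Tris-HCl with 4.0 mM CaCl2 and 5.7 mM ascorbic acid, pH 7.5, and preincubated 10 min at 37 °C with 10 μM pargyline. Assay used 5 mg/mL tissue and 2 nM [3H]-8-OH-DPAT, 10 min at 37 °C. Nonspecific binding was defined with 10 μM 5-HT. Bound ligand was separated on GF/B filters and counted; data were fitted by nonlinear regression.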
# Rattus norvegicus [7] = species on record: Rattus norvegicus; experiment: 5-HT content of rat hippocampus reflecting 5-HT metabolism and turnover; assay type: functional; design: concentration or dose not given beside the values; how it was run: as §1
# Rattus norvegicus [8] = species on record: Rattus norvegicus; experiment: HVA (Homovanillic acid)content of rat striatum reflecting DA metabolism and turnover; assay type: functional; design: concentration or dose not given beside the values
# Rattus norvegicus [9] = species on record: Rattus norvegicus; experiment: DA (dopamine) content of rat striatum reflecting DA metabolism and turnover; assay type: functional; how it was run: as §1
# Rattus norvegicus [10] = experiment: Cage leaving response was studied in rats after subcutaneous administration of 32 uM/Kg of compound; 3/4; assay type: functional
# Rattus norvegicus [11] = species on record: Rattus norvegicus; experiment: Ratio of turnover (DOPAC to DA) in rat brain striatum compared to control.; assay type: functional; how it was run: as §1
# Rattus norvegicus [12] = species on record: Rattus norvegicus; experiment: Ratio of serotonin turnover (5HIAA to 5-HT) in rat brain hippocampus compared to control; assay type: functional; how it was run: as §1
# Rattus norvegicus [13] = experiment: Flat body posture behavior was studied in rats after subcutaneous administration of 32 uM/Kg of compound; 5/5; assay type: functional
# Rattus norvegicus [14] = experiment: Cage leaving response was studied in rats after subcutaneous administration of 32 uM/Kg of compound; 0/5; assay type: functional
# Rattus norvegicus [15] = experiment: Forepaw treading (FPT) behavior was studied in rats after subcutaneous administration of 32 uM/Kg of compound; 5/5; assay type: functional
# Rattus norvegicus [16] = experiment: Cage leaving response was studied in rats after subcutaneous administration of 32 uM/Kg of compound; 4/5; assay type: functional
# Rattus norvegicus [17] = experiment: Forepaw treading (FPT) behavior was studied in rats after subcutaneous administration of 32 uM/Kg of compound; 0/5; assay type: functional
# Rattus norvegicus [18] = experiment: Flat body posture behavior was studied in rats after subcutaneous administration of 32 uM/Kg of compound; 0/5; assay type: functional
# Rattus norvegicus [19] = experiment: Cage leaving response was studied in rats after subcutaneous administration of 32 uM/Kg of compound; 2/4; assay type: functional
# D(2) dopamine receptor = D(2) dopamine receptor (Homo sapiens, UniProt P14416); experiment: In vitro binding affinity towards human Dopamine receptor D2A was determined in mouse fibroblast LtK cells using [3H]raclopride; assay type: cell-based
# Chain of D(2) dopamine receptor (P14416 whole entry): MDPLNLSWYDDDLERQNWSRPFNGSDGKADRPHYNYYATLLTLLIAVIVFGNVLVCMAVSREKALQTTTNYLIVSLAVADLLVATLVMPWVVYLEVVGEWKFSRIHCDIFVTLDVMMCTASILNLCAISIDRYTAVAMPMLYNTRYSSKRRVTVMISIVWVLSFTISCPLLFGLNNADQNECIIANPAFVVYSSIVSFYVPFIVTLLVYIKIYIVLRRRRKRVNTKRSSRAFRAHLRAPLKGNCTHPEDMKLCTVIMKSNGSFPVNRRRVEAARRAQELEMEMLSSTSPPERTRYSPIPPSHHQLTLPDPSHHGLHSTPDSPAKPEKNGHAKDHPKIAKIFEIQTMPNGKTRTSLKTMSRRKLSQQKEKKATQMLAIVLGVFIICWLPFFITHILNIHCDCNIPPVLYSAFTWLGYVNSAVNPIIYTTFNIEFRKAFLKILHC
# How it was run: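 Membranes from Ltk− mouse fibroblasts stably expressing human D2A receptors, at 80–100 pM receptor. Buffer was 50 mM Tris-HCl, 120 mM NaCl, 5 mM KCl, 1.5 mM CaCl2, 4 mM MgCl2, 1 mM EDTA, pH 7.4. Incubation with [3H]raclopride was 60 min at 22 °C, in duplicate, with 1 μM (+)-butaclamol for nonspecific binding. Bound ligand was separated on GF/B filters; data were fitted by nonlinear regression.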
# Rattus norvegicus [20] = experiment: Cage leaving response was studied in rats after subcutaneous administration of 32 uM/Kg of compound; 3/5; assay type: functional
Ki [6],SMILES,Control (Rattus norvegicus [1]),FPT (Rattus norvegicus [2]),Control (Rattus norvegicus [3]),FBP (Rattus norvegicus [4]),Change of body temperature (Rattus norvegicus [5]),Control (Rattus norvegicus [7]),Control (Rattus norvegicus [8]),Control (Rattus norvegicus [9]),Ratio (Rattus norvegicus [11]),Ratio (Rattus norvegicus [12]),Cage leaving (Rattus norvegicus [16]),FPT (Rattus norvegicus [17]),FBP (Rattus norvegicus [18]),also measured
44 nM,CCCN(CCC)[C@H]1CCc2cccc(-c3ccco3)c2[C@H]1C,102%,0,121%,0,0.1 °C,108%,109%,103%,98,107,,,,Cage leaving (Rattus norvegicus [10]): 3
38 nM,CCCN(CCC)[C@@H]1CCc2cccc(C(=O)NC(C)C)c2[C@@H]1C,74%,,66%,,-2.5 °C,123%,94%,99%,76,54,,,,FBP (Rattus norvegicus [13]): 5; Cage leaving (Rattus norvegicus [14]): 0; FPT (Rattus norvegicus [15]): 5
> 1000 nM,CCCN(CCC)[C@@H]1CCc2cccc(-c3ccco3)c2[C@@H]1C,116%,0,111%,0,0.1 °C,110%,107%,91%,128,101,,,,Cage leaving (Rattus norvegicus [10]): 3
,CCCN(C(C)C)[C@H]1CCc2cccc(O)c2[C@H]1C,86%,,79%,,-0.1 °C,97%,100%,110%,77,80,4,0,0,
,CCCN(CCC)[C@H]1CCc2cccc(C(=O)c3ccccc3)c2[C@H]1C,112%,,114%,,0 °C,93%,97%,102%,109,123,4,0,0,
6.7 nM,CCCN(CCC)[C@@H]1CCc2cccc(OS(=O)(=O)C(F)(F)F)c2[C@@H]1C,105%,,87%,,0 °C,105%,102%,108%,97,82,4,0,0,Ki (D(2) dopamine receptor): 124 nM
2.6 nM,CCCN(CCC)[C@@H]1CCc2cccc(C(=O)c3ccccc3)c2[C@@H]1C,117%,,92%,,0.1 °C,101%,111%,105%,110,89,4,0,0,
236 nM,CCCN(CCC)[C@H]1CCc2cccc(OS(=O)(=O)C(F)(F)F)c2[C@H]1C,107%,,91%,,0.1 °C,97%,99%,107%,99,80,,0,0,Cage leaving (Rattus norvegicus [20]): 3
,CCCN(CCC)[C@H]1CCc2cccc(O)c2[C@H]1C,118%,0,104%,0,-0.3 °C,109%,96%,107%,112,95,,,,Cage leaving (Rattus norvegicus [19]): 2
> 1000 nM,CCCN(CCC)[C@H]1CCc2cccc(C(=O)NC(C)C)c2[C@H]1C,59%,,97%,,0 °C,104%,76%,82%,74,92,4,0,0,
,CCCN(CCC)[C@@H]1CCc2cccc(C(=O)OC)c2[C@@H]1C,167%,,78%,,-2.7 °C,122%,194%,112%,152,64,,,,FBP (Rattus norvegicus [13]): 5; Cage leaving (Rattus norvegicus [14]): 0; FPT (Rattus norvegicus [15]): 5; Ki (D(2) dopamine receptor): 58.8 nM

SMILES,Ki [6],Control (Rattus norvegicus [1]),FPT (Rattus norvegicus [2]),Control (Rattus norvegicus [3]),FBP (Rattus norvegicus [4]),Change of body temperature (Rattus norvegicus [5]),Control (Rattus norvegicus [7]),Control (Rattus norvegicus [8]),Control (Rattus norvegicus [9]),Ratio (Rattus norvegicus [11]),Ratio (Rattus norvegicus [12]),Cage leaving (Rattus norvegicus [16]),FPT (Rattus norvegicus [17]),FBP (Rattus norvegicus [18]),also measured
CCCN(C(C)C)[C@H]1CCc2cccc(OC)c2[C@H]1C,1420 nM,96%,0,110%,0,0 °C,87%,90%,103%,94,124,,,,Cage leaving (Rattus norvegicus [19]): 2
CCCN(CCC)[C@@H]1CCc2cccc(C(C)=O)c2[C@@H]1C,0.56 nM,192%,,96%,,-1.7 °C,99%,203%,95%,200,97,,,,FBP (Rattus norvegicus [13]): 5; Cage leaving (Rattus norvegicus [14]): 0; FPT (Rattus norvegicus [15]): 5; Ki (D(2) dopamine receptor): 40 nM
CCCN(C(C)C)[C@@H]1CCc2cccc(OC)c2[C@@H]1C,116 nM,102%,0,104%,0,0.1 °C,86%,105%,99%,102,116,,,,Cage leaving (Rattus norvegicus [19]): 2
CCCN(CCC)[C@H]1CCc2cccc(C(C)=O)c2[C@H]1C,138 nM,130%,0,93%,0,0.1 °C,99%,93%,95%,110,93,,,,Cage leaving (Rattus norvegicus [10]): 3
CCCN(C(C)C)[C@@H]1CCc2cccc(O)c2[C@@H]1C,81 nM,116%,,93%,,-0.3 °C,96%,225%,74%,155,97,4,0,0,Ki (D(2) dopamine receptor): 614 nM
CCCN(CCC)[C@H]1CCc2ccccc2[C@H]1C,> 1000 nM,92%,,112%,,0.1 °C,107%,111%,113%,81,104,,0,0,Cage leaving (Rattus norvegicus [20]): 3
